Read-outs that look alike come from different tables or passages of the source.
Type: in vivo, human
Summary of the method: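 Adults with advanced solid tumours (ECOG 0–1; TP53 wild-type or unknown) received oral test compound on day 1 of 21-day cycles or days 1 and 8 of 28-day cycles, until progression or unacceptable toxicity. Antiemetic prophylaxis followed guidelines. AE incidence and severity were graded per NCI CTCAE v5.0 and summarised descriptively.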

Cc1c(C(=O)O)ccc2c3n(nc12)[C@@H]1[C@H](C3)N(CC2CC2)[C@@]2(C(=O)Nc3cc(Cl)ccc32)[C@H]1c1cccc(Cl)c1F [brigimadlin]
Any AE (All patients (N = 54)): 54 (100.0) n (%) | Any AE (any cause) leading to study drug discontinuation (All patients (N = 54)): 3 (5.6) n (%) | Any AE (any cause) leading to study drug dose reduction (All patients (N = 54)): 19 (35.2) n (%) | Any TRAE (All patients (N = 54)): 50 (92.6) n (%) | Any grade ≥3 AE (All patients (N = 54)): 33 (61.1) n (%) | Any grade ≥3 TRAE (All patients (N = 54)): 25 (46.3) n (%) | Serious AEs (any cause) (All patients (N = 54)): 18 (33.3) n (%) | TRAE Alopecia, All grades (All patients (N = 54)): 12 (22.2) n (%) | TRAE Alopecia, Grade ≥3 (All patients (N = 54)): 0 n (%) | TRAE Anemia, All grades (All patients (N = 54)): 16 (29.6) n (%) | TRAE Anemia, Grade ≥3 (All patients (N = 54)): 5 (9.3) n (%) | TRAE Decreased appetite, All grades (All patients (N = 54)): 17 (31.5) n (%) | TRAE Decreased appetite, Grade ≥3 (All patients (N = 54)): 0 n (%) | TRAE Decreased lymphocyte count, All grades (All patients (N = 54)): 7 (13.0) n (%) | TRAE Decreased lymphocyte count, Grade ≥3 (All patients (N = 54)): 4 (7.4) n (%) | TRAE Decreased weight, All grades (All patients (N = 54)): 4 (7.4) n (%) | TRAE Decreased weight, Grade ≥3 (All patients (N = 54)): 0 n (%) | TRAE Decreased white blood cell count, All grades (All patients (N = 54)): 13 (24.1) n (%) | TRAE Decreased white blood cell count, Grade ≥3 (All patients (N = 54)): 7 (13.0) n (%) | TRAE Diarrhea, All grades (All patients (N = 54)): 16 (29.6) n (%) | TRAE Diarrhea, Grade ≥3 (All patients (N = 54)): 0 n (%) | TRAE Dysgeusia, All grades (All patients (N = 54)): 10 (18.5) n (%) | TRAE Dysgeusia, Grade ≥3 (All patients (N = 54)): 0 n (%) | TRAE Fatigue, All grades (All patients (N = 54)): 25 (46.3) n (%) | TRAE Fatigue, Grade ≥3 (All patients (N = 54)): 1 (1.9) n (%) | TRAE Gastroesophageal reflux disease, All grades (All patients (N = 54)): 5 (9.3) n (%) | TRAE Gastroesophageal reflux disease, Grade ≥3 (All patients (N = 54)): 0 n (%) | TRAE Increased alanine aminotransferase, All grades (All patients (N = 54)): 3 (5.6) n (%) | TRAE Increased alanine aminotransferase, Grade ≥3 (All patients (N = 54)): 0 n (%) | TRAE Increased aspartate aminotransferase, All grades (All patients (N = 54)): 5 (9.3) n (%) | TRAE Increased aspartate aminotransferase, Grade ≥3 (All patients (N = 54)): 0 n (%) | TRAE Nausea, All grades (All patients (N = 54)): 40 (74.1) n (%) | TRAE Nausea, Grade ≥3 (All patients (N = 54)): 4 (7.4) n (%) | TRAE Neutropenia, All grades (All patients (N = 54)): 16 (29.6) n (%) | TRAE Neutropenia, Grade ≥3 (All patients (N = 54)): 13 (24.1) n (%) | TRAE Thrombocytopenia, All grades (All patients (N = 54)): 24 (44.4) n (%) | TRAE Thrombocytopenia, Grade ≥3 (All patients (N = 54)): 14 (25.9) n (%) | TRAE Vomiting, All grades (All patients (N = 54)): 28 (51.9) n (%) | TRAE Vomiting, Grade ≥3 (All patients (N = 54)): 1 (1.9) n (%) | patients with neutropenia leading to dose reduction (D1D8q4w): four | patients with thrombocytopenia leading to dose reduction (D1D8q4w): four | serious AE thrombocytopenia (D1D8q4w): three | Any AE (D1D8q4w (n = 25)): 25 (100.0) n (%) | Any AE (any cause) leading to study drug discontinuation (D1D8q4w (n = 25)): 1 (4.0) n (%) | Any AE (any cause) leading to study drug dose reduction (D1D8q4w (n = 25)): 8 (32.0) n (%) | Any TRAE (D1D8q4w (n = 25)): 23 (92.0) n (%) | Any grade ≥3 AE (D1D8q4w (n = 25)): 12 (48.0) n (%) | Any grade ≥3 TRAE (D1D8q4w (n = 25)): 8 (32.0) n (%) | Serious AEs (any cause) (D1D8q4w (n = 25)): 9 (36.0) n (%) | TRAE Alopecia, All grades (D1D8q4w (n = 25)): 6 (24.0) n (%) | TRAE Alopecia, Grade ≥3 (D1D8q4w (n = 25)): 0 n (%) | TRAE Anemia, All grades (D1D8q4w (n = 25)): 4 (16.0) n (%) | TRAE Anemia, Grade ≥3 (D1D8q4w (n = 25)): 2 (8.0) n (%) | TRAE Decreased appetite, All grades (D1D8q4w (n = 25)): 7 (28.0) n (%) | TRAE Decreased appetite, Grade ≥3 (D1D8q4w (n = 25)): 0 n (%) | TRAE Decreased lymphocyte count, All grades (D1D8q4w (n = 25)): 2 (8.0) n (%) | TRAE Decreased lymphocyte count, Grade ≥3 (D1D8q4w (n = 25)): 1 (4.0) n (%) | TRAE Decreased weight, Grade ≥3 (D1D8q4w (n = 25)): 0 n (%) | TRAE Decreased white blood cell count, All grades (D1D8q4w (n = 25)): 4 (16.0) n (%) | TRAE Decreased white blood cell count, Grade ≥3 (D1D8q4w (n = 25)): 2 (8.0) n (%) | TRAE Diarrhea, All grades (D1D8q4w (n = 25)): 8 (32.0) n (%) | TRAE Diarrhea, Grade ≥3 (D1D8q4w (n = 25)): 0 n (%) | TRAE Dysgeusia, All grades (D1D8q4w (n = 25)): 5 (20.0) n (%) | TRAE Dysgeusia, Grade ≥3 (D1D8q4w (n = 25)): 0 n (%) | TRAE Fatigue, All grades (D1D8q4w (n = 25)): 10 (40.0) n (%) | TRAE Fatigue, Grade ≥3 (D1D8q4w (n = 25)): 0 n (%) | TRAE Gastroesophageal reflux disease, All grades (D1D8q4w (n = 25)): 3 (12.0) n (%) | TRAE Gastroesophageal reflux disease, Grade ≥3 (D1D8q4w (n = 25)): 0 n (%) | TRAE Increased alanine aminotransferase, All grades (D1D8q4w (n = 25)): 0 n (%) | TRAE Increased alanine aminotransferase, Grade ≥3 (D1D8q4w (n = 25)): 0 n (%) | TRAE Increased aspartate aminotransferase, All grades (D1D8q4w (n = 25)): 1 (4.0) n (%)
